Screening results deposited in PubChem BioAssay by The Scripps Research Institute Molecular Screening Center.
NPY-Y2 antag – blocks the human neuropeptide Y Y2 receptor. 140,000 compounds, 0.99% hits. NPY-Y2 expressing cells, antagonist mode. P49146. inhibition, % at 2.7 µM. AID 793; in the data active = inhibition above about 17%;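 note: 0% = vehicle with agonist challenge and 100% = reference antagonist with challenge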
NPY-Y2 PAM-ag – human NPY-Y2 potentiation or agonism, primary screen. activation, % at 3.6 µM. 220,000 compounds, 0.45% hits. cells expressing NPY-Y2, potentiator/agonist read-out; in the data active = activation above about 27%;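 note: cells stimulated with NPY near EC25 plus isoproterenol at EC100; 0% = vehicle plus submaximal agonist and 100% = vehicle plus saturating agonist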
NPY Y1 blocker – NPY-Y1 (human) receptor antagonism | P25929 | HEK293-CNG Y1 cells, membrane potential fluorescence; NPY at EC95, then isoproterenol | inhibition, % at 3.6 µM | 200,000 compounds, 1% hits;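 active = inhibition above the campaign mean inhibition of all tested compounds plus 3 SD, cut at about 20% in these data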;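 note: 0% = DMSO wells given NPY plus isoproterenol and 100% = isoproterenol alone without NPY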
Target sequence (P25929 whole entry, looked up): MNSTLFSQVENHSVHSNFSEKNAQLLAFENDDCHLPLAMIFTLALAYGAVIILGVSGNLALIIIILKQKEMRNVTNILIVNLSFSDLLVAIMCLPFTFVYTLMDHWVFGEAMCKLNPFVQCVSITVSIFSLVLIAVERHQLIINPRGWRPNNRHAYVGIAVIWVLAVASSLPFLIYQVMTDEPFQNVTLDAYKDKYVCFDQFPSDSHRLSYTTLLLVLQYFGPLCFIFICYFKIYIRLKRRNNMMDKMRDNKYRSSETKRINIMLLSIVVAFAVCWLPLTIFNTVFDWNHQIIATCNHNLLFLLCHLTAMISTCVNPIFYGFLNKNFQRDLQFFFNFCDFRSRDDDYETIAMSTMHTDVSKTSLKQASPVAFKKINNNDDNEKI
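Assay system: HEK293 cells with Y1 receptor plus CNG channel | Probe or stimulus: NPY (25 nM), isoproterenol (1 µM), Ro 20-1724 (25 µM) | Timing: Compound incubation 1 h at room temperature, readout 45 min post-stimulation | Measured by: Membrane-potential fluorescent dye readout | Benchmarks: High control isoproterenol alone, low control NPY with isoproterenol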
Hsp70 activator – switches on Hsp70 transcription | HeLa Hsp70 promoter luciferase reporter, luminescence; scaled: vehicle 0, proteasome-inhibitor control 100% | 200,000 compounds, 0.04% hits | activation, % at 10 µM | AID 1203;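 active = activation above the mean across all tested compounds plus 3 SD, cutoff set per campaign, cut at about 5.5% in these data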;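 note: 100% = MG132 at 30 µM as the positive control and 0% = DMSO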
NPY-Y1 PAM-ag – human NPY-Y1 potentiation or agonism, primary screen | P25929 | NPY-Y1 expressing cells, potentiator/agonist activation | activation, % at 3.6 µM | 220,000 compounds, 0.37% hits; in the data active = activation above about 33%, passing the limit was not always enough;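 note: cells stimulated with NPY at EC10 then isoproterenol at EC100; 0% = low agonist plus stimulus and 100% = saturating agonist plus stimulus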
Wee1 degr inh – blocks degradation of human Wee1 kinase | reporter increase, % at 5 µM | HeLa Luc-Wee1K328M stability, luciferase luminescence; 100% = proteasome inhibitor MG132 effect | 220,000 compounds, 1.2% hits;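 active = activation above the mean of all tested compounds plus 3 SD, set per screening run, cut at about 8.8% in these data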;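 note: cells exposed to compound for 20 h before luminescence read; 0% = DMSO alone and 100% = MG132 at 30 µM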
* hit, by the source's call; . = not tested or not shown; + = active, no number. A selection: hits, their analogues and other compounds. The true share with any hit is near 3%.

SMILES | NPY-Y2 antag | NPY-Y2 PAM-ag | NPY Y1 blocker | Hsp70 activator | NPY-Y1 PAM-ag | Wee1 degr inh
O=C1N(c2nncs2)CCN1[N+](=O)[O-] | . | -6.2 | . | . | -9.9 | -0.5
CCCCCn1c(=O)c(C(=O)Nc2nc3ccccc3[nH]2)c(O)c2ccccc21 | . | -3.7 | . | . | -27.9 | 10.1*
O=C(CF)NC(Nc1cccc2cccnc12)C(Cl)(Cl)Cl (stereo unspecified) | 3.2 | 3.2 | -0.2 | 0.0 | 3.7 | -4.0
CCCCN1C(=O)C(C2c3ccccc3C(=O)N2Cc2ccccc2)C(=O)NC1=S (stereo unspecified) | 4.7 | -5.0 | 6.9 | -0.3 | 10.4 | 9.9*
CN1CCN(Cc2cc(C(C)(C)C)c(O)c(C(C)(C)C)c2)CC1 | 6.1 | 50.5* | -0.4 | -0.3 | 77.4* | -1.6
CCCNC(=O)c1c(N)n(CC2CCCO2)c2nc3ccccc3nc12 (stereo unspecified) | 5.7 | 4.2 | -4.7 | -0.3 | 13.3 | -2.8
O=c1[nH]cc(COCC(F)(F)C(F)(F)C(F)(F)F)c(=O)[nH]1 | . | 0.6 | 2.5 | -0.4 | 2.6 | -0.6
CC(C)CCOC(=O)c1c(N)n(CC2CCCO2)c2nc3ccccc3nc12 (stereo unspecified) | 8.8 | 2.3 | 8.0 | 0.0 | -7.1 | 10.2*
CCOC(=O)c1nc2ccccc2c(=O)n1-c1cccc(C)c1 | 4.2 | -4.7 | 0.7 | -0.5 | 4.3 | -3.2
CC(=O)NC(Cc1ccc(N(CCCl)CCCl)cc1)C(=O)NC(CC(C)C)C(=O)O (stereo unspecified) | . | 8.5 | 0.3 | -0.1 | 22.2 | -2.6
c1ccc2c(CN3CCN(C4CCCCC4)CC3)c[nH]c2c1 | -1.6 | 5.1 | 9.5 | -0.2 | -79.7 | 10.7*
CCc1ccccc1NC(=O)CNC1CCCCC1 | . | -5.1 | 2.3 | 0.0 | 24.1 | -1.3
CCN1/C(=C\C=C\C2=[N+](CC)c3ccccc3C2(C)C)C(C)(C)c2ccccc21 | + | -336.6 | + | -0.5 | -434.4 | -1.9
CC(=O)OC(C)(C)/C=C/C(=O)[C@](C)(O)[C@H]1[C@H](O)C[C@@]2(C)[C@@H]3CC=C4[C@H](C[C@H](O)C(=O)C4(C)C)[C@]3(C)C(=O)C[C@]12C | 8.5 | 0.0 | 108.1* | -0.4 | -48.3 | -2.9
COc1ccc(-c2cc(=O)c3c(OC)c(OC)c(OC)cc3o2)cc1 | . | -28.2 | 1.0 | -0.3 | -6.7 | 9.3*
O=c1cc(CN2CC=C(c3ccccc3)CC2)c2c(ccc3ccccc32)o1 | 5.4 | 63.6* | -7.0 | -0.4 | 69.7* | 0.6
CCN(CC)S(=O)(=O)c1ccc(NN=C(C#N)C#N)cc1 | 1.9 | 15.2 | 0.9 | -0.1 | 24.7 | -3.1
COC(=O)CNC(=O)c1cn(CCC#N)nc1-c1ccc(F)cc1 | . | -4.2 | 1.6 | -0.3 | -1.1 | 0.1
CC(C)OCCCNC(=O)c1c(N)n(CC2CCCO2)c2nc3ccccc3nc12 (stereo unspecified) | 22.8* | -0.2 | 25.1* | -0.1 | 5.0 | -1.0
O=C1NC(=O)N(c2cccc(Cl)c2)C(=O)/C1=C\c1ccc(Sc2nc3ccccc3[nH]2)o1 | -0.6 | 5.0 | -6.3 | -0.3 | -10.3 | 10.8*
C=Cn1ccnc1P(O)(=S)c1nc(C)c(CCOC(C)=O)s1 (stereo unspecified) | . | 10.6 | 0.1 | 0.2 | 7.8 | -1.5
CN1C(=O)CC(c2ccccc2)Nc2ccccc21 (stereo unspecified) | . | -22.6 | . | . | -26.1 | 1.0
Cc1ccc(N)c(C(=O)c2ccccc2)c1 | 2.8 | 103.5* | -9.1 | 0.3 | 97.8* | 1.7
Cn1c(O)c(C=NCCN2CCOCC2)c(=O)n(C)c1=S | . | -2.6 | . | . | -6.4 | 4.5
COc1cc(CNCCc2ccc3c(c2)OCO3)cc(OC)c1OC | . | -9.7 | 6.6 | -0.3 | -33.7 | 0.7
SMILES | NPY-Y2 antag | NPY-Y2 PAM-ag | NPY Y1 blocker | Hsp70 activator | NPY-Y1 PAM-ag | Wee1 degr inh
NC1=NC(=O)C(c2ccccc2)O1 (stereo unspecified) | . | -8.1 | 0.2 | -0.2 | -3.9 | 10.2*
O=C(O)c1nonc1-c1nonc1C(=O)O | 3.3 | -13.4 | 6.4 | -0.2 | 11.7 | 17.9*
C[C@@H]1O[C@@H](O[C@H]2C[C@@H](O)[C@]3(CO)[C@H]4[C@H](O)C[C@]5(C)[C@@H](C6COC(=O)C6)CC[C@]5(O)[C@@H]4CC[C@]3(O)C2)[C@H](O)[C@H](O)[C@H]1O (stereo partly specified) | 23.7* | -35.1 | 45.9* | -0.5 | -93.1 | 0.0
CC(=O)N1N=C2C3CCN(CC3)C2C1c1ccc(F)cc1 (stereo unspecified) | . | 13.5 | -0.2 | 0.2 | 16.1 | 4.5
O=[N+]([O-])c1ccc(N2CCNCC2)c2ncccc12 | 0.3 | 46.5* | -7.8 | 0.0 | 74.1* | 0.4
CC(C)C1(C)N=C(c2ncccc2C(=O)O)NC1=O (stereo unspecified) | 1.1 | -3.6 | -1.2 | 0.0 | 8.6 | -0.9
Cc1oc(-c2ccc(F)cc2F)nc1CN1C[C@@H]2C[C@@H](C1)c1cccc(=O)n1C2 | . | -5.3 | 1.5 | -0.5 | 7.0 | -2.0
CCN(CC)C(=O)c1ccc(NC(=O)c2cccc(F)c2)cc1 | 2.7 | -2.8 | -0.3 | 0.4 | 18.3 | 8.8*
CC(=O)OC1(Cc2ccccc2)CN2CCC1c1ccccc12 (stereo unspecified) | 5.3 | 2.0 | 1.3 | 0.1 | 12.3 | -0.5
Cc1ccc2ccccc2c1NC(=O)CNC1CCCCC1 | 12.1 | 1.0 | 7.2 | 0.0 | -0.1 | 10.1*
Cc1ccc(S(=O)(=O)N2CCCCC2)cc1NC(=O)CN1CC=C(c2ccccc2)CC1 | 1.5 | -22.6 | 6.3 | -0.2 | -12.4 | 9.2*
COc1ccc(-c2cc(=Nc3ccccc3)c3cc(C)ccc3o2)cc1 | 1.9 | -4.2 | 5.7 | -0.1 | 17.4 | 8.7
CCC[N+]12CCC(CC1)C(=C(c1ccccc1)c1ccccc1)C2 | 3.5 | 1.8 | 12.2 | -0.2 | 10.3 | -0.8
N#CC(C#N)=NNc1ccc(-n2ccc(C(F)(F)F)n2)cc1 | . | 68.5* | . | . | 55.4* | 0.1
O=C(CN1CC=C(c2ccccc2)CC1)NC(=O)NCc1ccccc1 | . | -16.9 | 12.2 | 0.0 | -16.0 | -1.8
COc1cc(C=C2C(=O)NC(=O)NC2=O)ccc1OCc1ccc([N+](=O)[O-])cc1 | . | -2.0 | 1.2 | 0.5 | -8.7 | 11.7*
O=c1c2ccccc2nc(-c2ccoc2)n1-c1ccccc1Cl | 3.5 | 21.1 | -9.5 | -0.5 | 23.2 | 1.4
COc1ccc(/C=C2/C(=O)NC(=S)N(C3CC3)C2=O)cc1CN1C(=O)c2ccccc2C1=O | 2.6 | 8.4 | -3.0 | -0.5 | 0.7 | -3.8
